According to ChEMBL document CHEMBL2034975, “Cycloartane and friedelane triterpenoids from the leaves of Caloncoba glauca and their evaluation for inhibition of 11β-hydroxysteroid dehydrogenases” (J Nat Prod, 2012):

Assays:
Format in all cases: cell-based
[1] = molecular target: T1, 11-beta-hydroxysteroid dehydrogenase type 2 (Homo sapiens) (UniProt P80365); test: Inhibition of human 11beta-HSD2 expressed in HEK293 cells assessed as conversion of [3H]cortisone into [3H]cortisol at 1 uM by scintillation proximity assay
T1 sequence (whole entry): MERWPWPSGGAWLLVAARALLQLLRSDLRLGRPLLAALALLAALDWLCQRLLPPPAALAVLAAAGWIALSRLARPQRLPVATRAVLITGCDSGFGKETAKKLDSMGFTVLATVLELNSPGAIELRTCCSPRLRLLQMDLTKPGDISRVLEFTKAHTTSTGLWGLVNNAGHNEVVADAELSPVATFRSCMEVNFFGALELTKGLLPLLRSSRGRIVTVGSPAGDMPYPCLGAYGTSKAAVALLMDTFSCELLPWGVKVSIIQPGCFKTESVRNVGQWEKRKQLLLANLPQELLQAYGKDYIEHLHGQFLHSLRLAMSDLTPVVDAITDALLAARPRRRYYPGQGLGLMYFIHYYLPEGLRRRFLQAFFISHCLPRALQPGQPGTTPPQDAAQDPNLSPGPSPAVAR

[2] = molecular target: T2, 11-beta-hydroxysteroid dehydrogenase type 2 (Mus musculus) (UniProt P51661); test: Inhibition of mouse 11beta-HSD2 expressed in HEK293 cells assessed as conversion of [3H]cortisone into [3H]cortisol at 1 uM by scintillation proximity assay
T2 sequence (whole entry): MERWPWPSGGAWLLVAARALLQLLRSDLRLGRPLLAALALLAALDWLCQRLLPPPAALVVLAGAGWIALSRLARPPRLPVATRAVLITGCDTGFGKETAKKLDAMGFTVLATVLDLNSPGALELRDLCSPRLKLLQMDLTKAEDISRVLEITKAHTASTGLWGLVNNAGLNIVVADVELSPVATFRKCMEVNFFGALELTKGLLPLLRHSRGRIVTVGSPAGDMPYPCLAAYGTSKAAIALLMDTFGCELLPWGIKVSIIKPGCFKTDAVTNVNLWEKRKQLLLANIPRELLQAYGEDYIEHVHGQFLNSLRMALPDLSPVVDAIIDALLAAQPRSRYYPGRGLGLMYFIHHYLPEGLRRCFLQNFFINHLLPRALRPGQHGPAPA

[3] = molecular target: 11-beta-hydroxysteroid dehydrogenase 1 (Mus musculus) (UniProt P50172); test: Inhibition of mouse 11beta-HSD1 expressed in HEK293 cells assessed as conversion of [3H]cortisone into [3H]cortisol at 1 uM by scintillation proximity assay
11-beta-hydroxysteroid dehydrogenase 1 (Mus musculus), sequence (P50172 whole entry, looked up): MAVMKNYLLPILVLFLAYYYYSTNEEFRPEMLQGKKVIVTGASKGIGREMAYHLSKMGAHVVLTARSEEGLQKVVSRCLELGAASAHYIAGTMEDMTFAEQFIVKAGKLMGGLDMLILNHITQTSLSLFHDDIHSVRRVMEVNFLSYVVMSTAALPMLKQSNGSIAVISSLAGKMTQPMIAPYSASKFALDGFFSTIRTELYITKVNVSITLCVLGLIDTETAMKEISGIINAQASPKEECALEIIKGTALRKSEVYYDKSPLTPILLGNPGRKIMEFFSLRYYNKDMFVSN

[4] = molecular target: T3, 11-beta-hydroxysteroid dehydrogenase 1 (Homo sapiens, UniProt P28845); test: Inhibition of human 11beta-HSD1 expressed in HEK293 cells assessed as conversion of [3H]cortisone into [3H]cortisol at 1 uM by scintillation proximity assay
Target sequence in this assay (P28845 whole entry, looked up): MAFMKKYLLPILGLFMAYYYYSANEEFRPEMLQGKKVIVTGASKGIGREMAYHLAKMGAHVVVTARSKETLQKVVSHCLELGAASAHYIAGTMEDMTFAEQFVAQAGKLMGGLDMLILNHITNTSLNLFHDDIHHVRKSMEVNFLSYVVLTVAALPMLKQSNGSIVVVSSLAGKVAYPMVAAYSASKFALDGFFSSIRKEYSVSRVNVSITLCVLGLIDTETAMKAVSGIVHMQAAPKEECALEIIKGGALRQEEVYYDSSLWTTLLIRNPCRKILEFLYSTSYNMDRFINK

[5] = molecular target: T3, 11-beta-hydroxysteroid dehydrogenase 1; test: Inhibition of human 11beta-HSD1 expressed in HEK293 cells assessed as conversion of [3H]cortisone into [3H]cortisol by scintillation proximity assay
Procedure, shortened: (§1)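 Full-length human or murine 11β-HSD1 cDNA was cloned into pcDNA3 and stably expressed in HEK-293 cells selected with 750 μg/mL G418. Microsomes from these cells were incubated with NADPH and [3H]cortisone. The [3H]cortisol formed was captured by a monoclonal antibody on protein A-coated SPA beads. Assays were run in duplicate and repeated twice; IC50 is given as the average. Glycyrrhizinic acid served as positive control.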
Target sequence in this assay (P28845 whole entry): as the sequence (P28845 whole entry, looked up) above

[6] = molecular target: 11-beta-hydroxysteroid dehydrogenase 1 (Mus musculus, UniProt P50172); test: Inhibition of mouse 11beta-HSD1 expressed in HEK293 cells assessed as conversion of [3H]cortisone into [3H]cortisol by scintillation proximity assay; procedure, shortened: as §1
11-beta-hydroxysteroid dehydrogenase 1 (Mus musculus, UniProt P50172), sequence (P50172 whole entry): as the sequence (P50172 whole entry, looked up) above

[7] = molecular target: T4, 11-beta-hydroxysteroid dehydrogenase type 2 (Mus musculus, UniProt P51661); test: Inhibition of mouse 11beta-HSD2 expressed in HEK293 cells assessed as conversion of [3H]cortisone into [3H]cortisol by scintillation proximity assay
T4 sequence (P51661 whole entry): T2 sequence (whole entry)

[8] = molecular target: T5, 11-beta-hydroxysteroid dehydrogenase type 2 (Homo sapiens, UniProt P80365); test: Inhibition of human 11beta-HSD2 expressed in HEK293 cells assessed as conversion of [3H]cortisone into [3H]cortisol by scintillation proximity assay
T5 sequence (P80365 whole entry): T1 sequence (whole entry)

Row | inhibition [1] [%] | inhibition [2] [%] | inhibition [3] [%] | inhibition [4] [%] | IC50 [5] [nM] | IC50 [6] [nM] | IC50 [7] [nM] | IC50 [8] [nM] | SMILES
1 | < 50 | < 50 | < 50 | < 50 |  |  |  |  | C[C@@H]1CC[C@@H](C(C)(C)O)OC(=O)[C@@]23C[C@@H](O)[C@H]1[C@@]2(C)CC[C@@]12C[C@@]14CCC(=O)C(C)(C)[C@@H]4CC[C@H]23
2 | < 50 | < 50 | < 50 | < 50 |  |  |  |  | C=C1C[C@@H]2[C@@]3(C)CC[C@]4(C)[C@H]5CC[C@@]6(C)[C@@H](CC[C@H](O)[C@@H]6C)[C@]5(C)CC[C@@]24C(=O)O[C@H]3[C@H]1O (relative stereo)
3 |  |  |  |  | 6 | 3 |  |  | CC1(C)[C@@H](O[C@H]2O[C@H](C(=O)O)[C@@H](O)[C@H](O)[C@H]2O[C@@H]2O[C@H](C(=O)O)[C@@H](O)[C@H](O)[C@H]2O)CC[C@]2(C)[C@H]3C(=O)C=C4[C@@H]5C[C@@](C)(C(=O)O)CC[C@]5(C)CC[C@@]4(C)[C@]3(C)CC[C@@H]12 [GLYCYRRHIZIN]
4 | < 50 | < 50 | < 50 | < 50 |  |  |  |  | C[C@H](CC[C@H](O)C(C)(C)O)[C@H]1[C@@H](O)C[C@]23C(=O)O[C@@]4(CC[C@]12C)C[C@@H]1CCC(=O)C(C)(C)[C@@H]1CC[C@H]43
5 | < 50 | < 50 | < 50 | < 50 |  |  |  |  | CC(=O)O[C@H]1CC[C@@H]2[C@](C)(CC[C@H]3[C@@]2(C)CC[C@@]2(C(=O)O)[C@@H]4CC(C)(C)CC[C@]4(C)CC[C@]32C)[C@H]1C
6 |  |  |  |  | 72 | 13 | > 100000 | 400 | C[C@H](CC[C@@H](O)C(C)(C)O)[C@H]1CC[C@@]2(C(=O)O)[C@@H]3CC[C@H]4C(C)(C)[C@@H](O)CC[C@@]45C[C@@]35CC[C@]12C (relative stereo) [CALONCOBIC ACID B]
7 | < 50 | < 50 | < 50 | < 50 |  |  |  |  | C=C1C[C@@H]2[C@@](C)(CC[C@]3(C)[C@H]4CC[C@@]5(C)[C@@H](CC[C@H](O)[C@@H]5C)[C@]4(C)CC[C@@]23C(=O)O)C[C@@H]1O
8 |  |  |  |  | 105 | 132 | > 100000 | > 100000 | C=C(C)[C@@H](O)CC[C@@H](C)[C@H]1CC[C@@]2(C(=O)O)[C@@H]3CC[C@H]4C(C)(C)C(=O)CC[C@@]45C[C@@]35CC[C@]12C (relative stereo) [CALONCOBIC ACID A]
